The record followed here is the array DNA melting data of Ke et al. (doi:10.1101/2024.01.08.574731).

A short description of data set [1]: folding enthalpy; higher = less favourable; fluorescence melt of hairpins on a sequencing array, two-state fit. As to conditions: sodium 0.088 M. The method in brief: (§1)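 Cy3 fluorescence of library hairpins on a sequenced MiSeq flow cell, with annealed Cy3 and quencher oligos, was imaged in 50 mM Na-HEPES pH 8.0, 25 mM NaCl in 2.5 °C steps up to 60 °C. Signals were normalised to pre-quench Cy3 and to control variants. Melting temperature and folding enthalpy came from bootstrapped two-state fits, inverse-variance combined over four replicates. Fitted temperatures were raised by 9.35 °C to match UV melts.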

Data set [2] is described as follows: melting temperature; fluorescence melt of hairpins on a sequencing array, two-state fit, raised by 9.35 °C to match UV melts. As to conditions: sodium 0.088 M. An outline of the steps: as §1

On to GATCACTAAGGTGATC ((((((....)))))), for which, in data set [1], the folding enthalpy was -148 kJ/mol. Besides, in data set [2], the Tm was found to be 57 °C.
For GATCACTAGGTGATC ((((((...)))))), in that order: -171 kJ/mol and 55.2 °C.
Take GATCACTATCGTGATC ((((((....)))))): the folding enthalpy in data set [1] is -173 kJ/mol. For the same sequence, the Tm in data set [2] came to 55.1 °C.
For GATCACTCTTGTGATC ((((((....)))))), in that order: -161 kJ/mol and 56.7 °C.
Take GATCACTGAGGTGATC ((((((....)))))): the folding enthalpy in data set [1] was -170 kJ/mol. The Tm in data set [2] was determined as 59.4 °C.
For GATCACTGATGTGATC ((((((....)))))), in that order: -144 kJ/mol and 55.9 °C.
For GATCACTGGGGTGATC ((((((....)))))), in that order: -199 kJ/mol and 58.3 °C.
For GATCACTGGGTGATC ((((((...)))))), in that order: -138 kJ/mol and 57.3 °C.
Turning to GATCACTGTAGTGATC ((((((....)))))), the folding enthalpy in data set [1] was -166 kJ/mol. Besides, in data set [2], the Tm stood at 60.6 °C.
For GATCACTGTCGTGATC ((((((....)))))), in that order: -156 kJ/mol and 54.9 °C.
For GATCACTGTGTGATC ((((((...)))))), in that order: -130 kJ/mol and 61.7 °C.
For GATCACTGTTGTGATC ((((((....)))))), in that order: -133 kJ/mol and 57.5 °C.
With GATCACTTAGGTGATC ((((((....)))))), the folding enthalpy in data set [1] is -174 kJ/mol. The Tm in data set [2] stood at 57.6 °C.
For GATCACTTGGGTGATC ((((((....)))))), in that order: -167 kJ/mol and 57.1 °C.
Consider GATCACTTTGTGATC ((((((...)))))), for which, in data set [1], the folding enthalpy is -143 kJ/mol. In data set [2], the Tm stood at 63.1 °C.
For GATCACTTTTGTGATC ((((((....)))))), in that order: -180 kJ/mol and 59 °C.
For GATCAGAAACTGATC ((((((...)))))), in that order: -152 kJ/mol and 47.5 °C.
For GATCAGAAGGCTGATC ((((((....)))))), in that order: -123 kJ/mol and 45.8 °C.
For GATCAGACACTGATC ((((((...)))))), the folding enthalpy in data set [1] was -197 kJ/mol. The Tm in data set [2] came out at 48.6 °C.
For GATCAGACAGCTGATC ((((((....)))))), in that order: -134 kJ/mol and 45.3 °C.
For GATCAGACATCTGATC ((((((....)))))), in that order: -166 kJ/mol and 48.2 °C.
For GATCAGACCCCTGATC ((((((....)))))), in that order: -145 kJ/mol and 47.7 °C.
For GATCAGACTGCTGATC ((((((....)))))), the folding enthalpy in data set [1] was -117 kJ/mol. In addition, the Tm in data set [2] is 48.3 °C.
For GATCAGAGCCCTGATC ((((((....)))))), in that order: -153 kJ/mol and 47.7 °C.
GATCAGAGCCTGATC ((((((...)))))): in data set [1], the folding enthalpy is -106 kJ/mol. The Tm in data set [2] is 47.4 °C.
For GATCAGAGCTCTGATC ((((((....)))))), in that order: -222 kJ/mol and 54.1 °C.
For GATCAGAGGGCTGATC ((((((....)))))), in that order: -164 kJ/mol and 47.7 °C.
Take GATCAGAGTGCTGATC ((((((....)))))): the folding enthalpy in data set [1] is -131 kJ/mol. For the same sequence, in data set [2], the Tm worked out at 50.2 °C.
On to GATCAGATTGCTGATC ((((((....)))))), for which, in data set [1], the folding enthalpy is -165 kJ/mol. Also, in data set [2], the Tm was 49.5 °C.
For GATCAGCACCTGATC ((((((...)))))), in that order: -130 kJ/mol and 48.3 °C.
For GATCAGCAGCCTGATC ((((((....)))))), in that order: -153 kJ/mol and 48.7 °C.
For GATCAGCATACTGATC ((((((....)))))), in that order: -161 kJ/mol and 51.4 °C.
For GATCAGCATCTGATC ((((((...)))))), the folding enthalpy in data set [1] was -143 kJ/mol. For the same sequence, in data set [2], the Tm stood at 46.7 °C.
For GATCAGCCATCTGATC ((((((....)))))), in that order: -156 kJ/mol and 49.4 °C.
For GATCAGCCGGCTGATC ((((((....)))))), in that order: -201 kJ/mol and 63.4 °C.
As for GATCAGCGAAAGCTAATC (((.(((....))).))), in data set [1], the folding enthalpy was -65.7 kJ/mol. Besides, the Tm in data set [2] is 35.9 °C.
For GATCAGCGAAAGCTCATC (((.(((....))).))), in that order: -54.3 kJ/mol and 29.8 °C.
For GATCAGCGGCCTGATC ((((((....)))))), in that order: -154 kJ/mol and 49.8 °C.
Consider GATCAGCTAACTGATC ((((((....)))))), for which the folding enthalpy in data set [1] was -167 kJ/mol. The Tm in data set [2] amounted to 49.7 °C.
For GATCAGCTGCCTGATC ((((((....)))))), in that order: -115 kJ/mol and 50.5 °C.
For GATCAGCTTACTGATC ((((((....)))))), in that order: -142 kJ/mol and 51.3 °C.
For GATCAGCTTCTGATC ((((((...)))))), in that order: -132 kJ/mol and 49.1 °C.
GATCAGGACCCTGATC ((((((....)))))): in data set [1], the folding enthalpy is -166 kJ/mol. For the same sequence, the Tm in data set [2] came out at 54.4 °C.
For GATCAGGATGCTGATC ((((((....)))))), in that order: -181 kJ/mol and 50.3 °C.
For GATCAGGCACCTGATC ((((((....)))))), in that order: -174 kJ/mol and 55.4 °C.
For GATCAGGCACTGATC ((((((...)))))), in that order: -182 kJ/mol and 59.8 °C.
For GATCAGGCCACTGATC ((((((....)))))), the folding enthalpy in data set [1] is -152 kJ/mol. The Tm in data set [2] came out at 60.8 °C.
On to GATCAGGCTCTGATC ((((((...)))))), for which, in data set [1], the folding enthalpy is -147 kJ/mol. In addition, in data set [2], the Tm was 49.1 °C.
For GATCAGGGAAACTTGATC (((((.(....).))))), in that order: -128 kJ/mol and 38.2 °C.
For GATCAGGGAACTGATC ((((((....)))))), in that order: -138 kJ/mol and 55.5 °C.
For GATCAGGGAGCTGATC ((((((....)))))), in that order: -147 kJ/mol and 52.4 °C.
In the case of GATCAGGGCCCTGATC ((((((....)))))), the folding enthalpy in data set [1] was -246 kJ/mol. The Tm in data set [2] came to 60.3 °C.
For GATCAGGGCGCTGATC ((((((....)))))), in that order: -198 kJ/mol and 55.4 °C.
For GATCAGGGGGCTGATC ((((((....)))))), in that order: -160 kJ/mol and 49.7 °C.
Regarding GATCAGGGGTCTGATC ((((((....)))))), in data set [1], the folding enthalpy was -136 kJ/mol. The Tm in data set [2] came to 50.8 °C.
For GATCAGGTACCTGATC ((((((....)))))), in that order: -170 kJ/mol and 58.8 °C.
For GATCAGGTACTGATC ((((((...)))))), in that order: -172 kJ/mol and 61.4 °C.
For GATCAGGTATCTGATC ((((((....)))))), in that order: -171 kJ/mol and 57.5 °C.
Regarding GATCAGGTCACTGATC ((((((....)))))), in data set [1], the folding enthalpy is -192 kJ/mol. Also, in data set [2], the Tm stood at 59.4 °C.
Regarding GATCAGTACTCTGATC ((((((....)))))), in data set [1], the folding enthalpy was -182 kJ/mol. For the same sequence, in data set [2], the Tm came out at 50.4 °C.
For GATCAGTAGGCTGATC ((((((....)))))), in that order: -177 kJ/mol and 52.4 °C.
In the case of GATCAGTATGCTGATC ((((((....)))))), the folding enthalpy in data set [1] was -151 kJ/mol. Also, in data set [2], the Tm came to 55.2 °C.
As for GATCAGTCAGCTGATC ((((((....)))))), the folding enthalpy in data set [1] is -171 kJ/mol. The Tm in data set [2] stood at 51.3 °C.
For GATCAGTGACCTGATC ((((((....)))))), in that order: -126 kJ/mol and 48.7 °C.
For GATCAGTGGCTGATC ((((((...)))))), in that order: -91.9 kJ/mol and 49.7 °C.
For GATCAGTGTTCTGATC ((((((....)))))), in that order: -156 kJ/mol and 50.2 °C.
GATCAGTTCCCTGATC ((((((....)))))): in data set [1], the folding enthalpy is -134 kJ/mol. In data set [2], the Tm is 49.7 °C.
For GATCATAAAATGATC ((((((...)))))), in that order: -128 kJ/mol and 48 °C.
For the sequence GATCATAAAGATGATC ((((((....)))))), the folding enthalpy in data set [1] is -102 kJ/mol. For the same sequence, in data set [2], the Tm was determined as 40 °C.
For GATCATAACCATGATC ((((((....)))))), in that order: -150 kJ/mol and 47.4 °C.
For GATCATAAGAATGATC ((((((....)))))), in that order: -116 kJ/mol and 40.1 °C.
For GATCATAAGATGATC ((((((...)))))), in that order: -130 kJ/mol and 46.6 °C.
In the case of GATCATACACATGATC ((((((....)))))), the folding enthalpy in data set [1] is -151 kJ/mol. Moreover, in data set [2], the Tm came out at 47.2 °C.
As to GATCATACTGATGATC ((((((....)))))), the folding enthalpy in data set [1] was -127 kJ/mol. In addition, in data set [2], the Tm was determined as 46.3 °C.
For GATCATAGCGATGATC ((((((....)))))), in data set [1], the folding enthalpy is -184 kJ/mol. Also, the Tm in data set [2] was 46.9 °C.
Take GATCATAGGATGATC ((((((...)))))): the folding enthalpy in data set [1] is -129 kJ/mol. Also, the Tm in data set [2] turned out to be 48.3 °C.
